Experiments:
Format in all cases: functional
[1] = In vitro ability to protect human LDL against Cu2+-induced peroxidation. (concentration inhibiting 50% of the Cu2+ induced lipid peroxidation)
In short: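 Human LDL (120 µg/mL) oxidized with 10 µM CuSO4 as initiator for 4 h in the presence of compound. Lipid peroxidation read out as TBARS. IC50 is the concentration inhibiting TBARS formation by 50%.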

Homo sapiens [2] = organism: Homo sapiens; test: Antioxidant effect on the Cu2+-mediated oxidation andapoB-100 fragmentation in LDL after incubation with 5 uM of compound
In short: (§1)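 LDL (240 µg/mL in PBS) incubated 12 h at 37 °C with 5 µM CuSO4, with or without compound. About 2.0 µg LDL protein run on 4% SDS-PAGE and stained with Coomassie Brilliant Blue R250. ApoB-100 band quantified by densitometry as peak area (absorbance units per mm). Also reported as percent remaining apoB-100 relative to intact apoB-100 of native LDL incubated without CuSO4.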

Homo sapiens [3] = organism: Homo sapiens; test: Antioxidant effect on the Cu2+-mediated oxidation andapoB-100 fragmentation in LDL after incubation with 20 uM of compound; in short: as §1
Homo sapiens [4] = organism: Homo sapiens; test: Antioxidant effect on the Cu2+-mediated oxidation andapoB-100 fragmentation in LDL after incubation with 10 uM of compound; in short: as §1
Homo sapiens [5] = organism: Homo sapiens; test: Antioxidant effect on the Cu2+-mediated oxidation and apoB-100 fragmentation in LDL after incubation with 20 uM of compound; in short: as §1
Homo sapiens [6] = organism: Homo sapiens; test: Antioxidant effect on the Cu2+-mediated oxidation and apoB-100 fragmentation in LDL after incubation with 5 uM of compound; in short: as §1
Homo sapiens [7] = organism: Homo sapiens; test: Antioxidant effect on the Cu2+-mediated oxidation and apoB-100 fragmentation in LDL after incubation with 10 uM of compound; in short: as §1

COc1cc(C2CC(c3cc(C(C)(C)C)c(O)c(C(C)(C)C)c3)=NN2)ccc1O (stereo not drawn)
IC50 [1]: 200 nM

CC(C)(C)c1cc(C2=NNC(c3cc(F)c(O)c(F)c3)C2)cc(C(C)(C)C)c1O (stereo not drawn)
IC50 [1]: 200 nM

CC(C)c1cc(C2CC(c3cc(C(C)(C)C)c(O)c(C(C)(C)C)c3)=NN2)cc(C(C)C)c1O (stereo not drawn)
IC50 [1]: 700 nM

Cc1cc(C2CC(c3cc(C(C)(C)C)c(O)c(C(C)(C)C)c3)=NN2)c(C)c(C)c1O (stereo not drawn)
IC50 [1]: 600 nM

CC(C)(C)c1cc(C2=NNC(c3ccc(O)c([N+](=O)[O-])c3)C2)cc(C(C)(C)C)c1O (stereo not drawn)
IC50 [1]: 300 nM

CC(C)(C)c1cc(-c2cc(-c3cc(C(C)(C)C)c(O)c(C(C)(C)C)c3)[nH]n2)cc(C(C)(C)C)c1O
IC50 [1]: 700 nM

Cc1cc(C2CC(c3cc(C(C)(C)C)c(O)c(C(C)(C)C)c3)=NN2)cc(C)c1O (stereo not drawn)
IC50 [1]: 200 nM

CC(C)(C)c1cc(C2=NNC(c3cc(C(C)(C)C)c(O)c(C(C)(C)C)c3)C2)cc(C(C)(C)C)c1O (stereo not drawn)
Area (Homo sapiens [2]): 5.63 AU mm-1
Area (Homo sapiens [3]): 9.97 AU mm-1
IC50 [1]: 100 nM
Area (Homo sapiens [4]): 9.26 AU mm-1

CC(C)(C)c1cc(C2=NNC(c3ccc(O)cc3)C2)cc(C(C)(C)C)c1O (stereo not drawn)
IC50 [1]: 200 nM

CC(C)(C)c1cc(C2=NNC(c3cc(-c4ccccc4)c(O)c(-c4ccccc4)c3)C2)cc(C(C)(C)C)c1O (stereo not drawn)
IC50 [1]: 600 nM

CC(C)(C)c1cc(C2=NNC(c3ccc(O)c(O)c3)C2)cc(C(C)(C)C)c1O (stereo not drawn)
IC50 [1]: 300 nM

CC(C)(Sc1cc(C(C)(C)C)c(O)c(C(C)(C)C)c1)Sc1cc(C(C)(C)C)c(O)c(C(C)(C)C)c1 [PROBUCOL]
Area (Homo sapiens [5]): 9.22 AU mm-1
Area (Homo sapiens [6]): 0 AU mm-1
IC50 [1]: 600 nM
Area (Homo sapiens [7]): 4.73 AU mm-1

— ChEMBL document CHEMBL1148421, “Novel 3,5-diaryl pyrazolines and pyrazole as low-density lipoprotein (LDL) oxidation inhibitor” (Bioorg Med Chem Lett, 2004)
